Data: ChEMBL document CHEMBL1177643, “Synthesis, DNA-binding ability and anticancer activity of benzothiazole/benzoxazole-pyrrolo[2,1-c][1,4]benzodiazepine conjugates” (Bioorg Med Chem, 2010)
“And” between values parts separate entries of the source, which are not always exact repeats. Identical values can stand only once.

Key:
[1] = test system: KM12; assay: Growth inhibition of human KM12 cells after 48 hrs by sulforhodamine B assay; type: functional; settings: KM12, 48 h
Summary of the method: (§1)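 Panel of 60 human cancer cell lines; for each compound, dose–response curves per cell line measured at a minimum of five concentrations at 10-fold dilutions. Cells exposed continuously to drug for 48 h, and growth was read out by sulforhodamine B staining.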

[2] = test system: U-251; assay: Growth inhibition of human U251 cells after 48 hrs by sulforhodamine B assay; type: functional; settings: U-251, 48 h; summary of the method: as §1
[3] = test system: SF-295; assay: Growth inhibition of human SF295 cells after 48 hrs by sulforhodamine B assay; type: functional; settings: SF-295, 48 h; summary of the method: as §1
[4] = test system: MDA-MB-435; assay: Growth inhibition of human MDA-MB-435 cells after 48 hrs by sulforhodamine B assay; type: functional; settings: MDA-MB-435, 48 h; summary of the method: as §1
[5] = test system: SNB-19; assay: Growth inhibition of human SNB19 cells after 48 hrs by sulforhodamine B assay; type: functional; settings: SNB-19, 48 h; summary of the method: as §1
[6] = test system: A498; assay: Growth inhibition of human A498 cells after 48 hrs by sulforhodamine B assay; type: functional; settings: A498, 48 h
Summary of the method: (§2)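 Dose–response in each cell line over at least five concentrations at 10-fold dilutions, with 48 h continuous exposure and sulforhodamine B read-out.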

[7] = test system: TK-10; assay: Growth inhibition of human TK10 cells after 48 hrs by sulforhodamine B assay; type: functional; settings: TK-10, 48 h; summary of the method: as §1
[8] = test system: SK-MEL-2; assay: Growth inhibition of human SK-MEL-2 cells after 48 hrs by sulforhodamine B assay; type: functional; settings: SK-MEL-2, 48 h; summary of the method: as §1
[9] = test system: PC-3; assay: Growth inhibition of human PC3 cells after 48 hrs by sulforhodamine B assay; type: functional; settings: PC-3, 48 h; summary of the method: as §1
[10] = test system: UO-31; assay: Growth inhibition of human UO31 cells after 48 hrs by sulforhodamine B assay; type: functional; settings: UO-31, 48 h; summary of the method: as §1
[11] = test system: SK-MEL-28; assay: Growth inhibition of human SK-MEL-28 cells after 48 hrs by sulforhodamine B assay; type: functional; settings: SK-MEL-28, 48 h; summary of the method: as §1
[12] = test system: MCF7; assay: Growth inhibition of human MCF7 cells after 48 hrs by sulforhodamine B assay; type: functional; settings: MCF7, 48 h; summary of the method: as §1
[13] = test system: HT-29; assay: Growth inhibition of human HT-29 cells after 48 hrs by sulforhodamine B assay; type: functional; settings: HT-29, 48 h; summary of the method: as §1
[14] = test system: NCI-H226; assay: Growth inhibition of human NCI-H226 cells after 48 hrs by sulforhodamine B assay; type: functional; settings: NCI-H226, 48 h; summary of the method: as §1
[15] = test system: 786-0; assay: Growth inhibition of human 786-0 cells after 48 hrs by sulforhodamine B assay; type: functional; settings: 786-0, 48 h; summary of the method: as §2
[16] = test system: IGROV-1; assay: Growth inhibition of human IGROV1 cells after 48 hrs by sulforhodamine B assay; type: functional; settings: IGROV-1, 48 h; summary of the method: as §1
[17] = test system: Calf thymus DNA; assay: Binding affinity to calf thymus duplex-form DNA assessed as melting temperature at 1:5 compound/DNA ratio after 18 hrs; type: nucleic-acid assay; settings: Bos taurus
[18] = test system: NCI-H460; assay: Growth inhibition of human NCI-H460 cells after 48 hrs by sulforhodamine B assay; type: functional; settings: NCI-H460, 48 h; summary of the method: as §1
[19] = test system: HT-29; assay: Antitumor activity against human HT-29 cells xenografted in SCID mouse assessed as reduction tumor volume at 15 mg/kg, ip measured on day 9; type: functional; settings: route intraperitoneal
Summary of the method: (§3)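 HT29 xenografts in scid mice; dosing ip on days 1, 5 and 9 (q4d), 5 or 10 mg/kg per dose (total 15 or 30 mg/kg); vehicle control group. Tumour volume, body weight and toxicity followed for 35 days. Relative tumour volume = volume on given day / volume on day 1; T/C = mean RTV treated / mean RTV control.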

[20] = test system: HT-29; assay: Antitumor activity against human HT-29 cells xenografted in SCID mouse assessed as reduction tumor volume at 30 mg/kg, ip measured on day 5; type: functional; settings: route intraperitoneal; summary of the method: as §3
[21] = test system: A-375; assay: Cell cycle arrest in human A375 cells assessed as accumulation at G0 phase at 0.5 uM after 24 hrs using propidium iodide staining by flow cytometry; type: functional
Summary of the method: (§4)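 A375 cells (5×10^5) grown 24 h, then exposed to compound 24 h (DMSO control). Trypsin–EDTA harvest, fixed in ice-cold 70% ethanol at 4 °C 30 min, RNase A 37 °C 30 min, propidium iodide staining. DNA content measured by flow cytometry on 20,000 events, gated as sub-G1/G0, G1, S and G2/M.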

[22] = test system: Calf thymus DNA; assay: Binding affinity to calf thymus duplex-form DNA assessed as cleavage of pBR322 after 16 hrs by restriction endonuclease digestion assay in presence of BamHI; type: nucleic-acid assay; settings: Bos taurus
Summary of the method: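 pBR322 DNA (500 ng) preincubated with compound (5–30 μM) 16 h at 37 °C, then digested with BamHI (20 U) 1 h at 37 °C. Products run on 1% agarose in Tris–acetate EDTA, 80 V, 2 h. Read-out was ethidium bromide staining under UV, with an undigested and a fully digested control.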

[23] = Toxicity in SCID mouse; type: organism-based; settings: in vivo
[24] = test system: A-375; assay: Cell cycle arrest in human A375 cells assessed as accumulation at G1 phase at 0.5 uM after 24 hrs using propidium iodide staining by flow cytometry; type: functional; summary of the method: as §4
[25] = test system: Mus musculus; assay: Toxicity in SCID mouse assessed as weight loss at 30 mg/kg, ip; type: organism-based; design: dose 30 mg/kg, route intraperitoneal; settings: in vivo
Summary of the method: (§5)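 HT29 xenograft-bearing scid mice dosed ip at 5 or 10 mg/kg on days 1, 5 and 9 (q4d), totalling 15 or 30 mg/kg. Vehicle-treated control group. Body weight, survival and signs of overt toxicity were recorded over the 35-day study.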

[26] = test system: NCI-H23; assay: Growth inhibition of human NCI-H23 cells after 48 hrs by sulforhodamine B assay; type: functional; settings: NCI-H23, 48 h; summary of the method: as §1
[27] = test system: HT-29; assay: Antitumor activity against human HT-29 cells xenografted in SCID mouse assessed as reduction tumor volume at 30 mg/kg, ip measured on day 14; type: functional; settings: route intraperitoneal; summary of the method: as §3
[28] = test system: HT-29; assay: Antitumor activity against human HT-29 cells xenografted in SCID mouse assessed as reduction tumor volume at 15 mg/kg, ip measured on day 14; type: functional; settings: route intraperitoneal; summary of the method: as §3
[29] = test system: Mus musculus; assay: Toxicity in SCID mouse assessed as mortality at 15 mg/kg, ip; type: organism-based; design: dose 15 mg/kg, route intraperitoneal; settings: in vivo; summary of the method: as §5
[30] = test system: DU-145; assay: Growth inhibition of human DU145 cells after 48 hrs by sulforhodamine B assay; type: functional; settings: DU-145, 48 h; summary of the method: as §2
[31] = test system: HT-29; assay: Antitumor activity against human HT-29 cells xenografted in SCID mouse assessed as reduction tumor volume at 30 mg/kg, ip measured on day 17; type: functional; settings: route intraperitoneal; summary of the method: as §3
[32] = test system: Mus musculus; assay: Toxicity in SCID mouse assessed as mortality at 50 mg/kg, ip; type: organism-based; design: dose 50 mg/kg, route intraperitoneal; settings: in vivo
[33] = test system: HT-29; assay: Antitumor activity against human HT-29 cells xenografted in SCID mouse assessed as reduction tumor volume at 30 mg/kg, ip measured on day 21; type: functional; settings: route intraperitoneal; summary of the method: as §3
[34] = test system: A-375; assay: Cell cycle arrest in human A375 cells assessed as accumulation at S phase at 1 uM after 24 hrs using propidium iodide staining by flow cytometry; type: functional; summary of the method: as §4
[35] = test system: Mus musculus; assay: Toxicity in SCID mouse assessed as weight loss at 15 mg/kg, ip; type: organism-based; design: dose 15 mg/kg, route intraperitoneal; settings: in vivo; summary of the method: as §5
[36] = test system: A-375; assay: Cell cycle arrest in human A375 cells assessed as accumulation at G1 phase at 1 uM after 24 hrs using propidium iodide staining by flow cytometry; type: functional; summary of the method: as §4
[37] = test system: A-375; assay: Cell cycle arrest in human A375 cells assessed as accumulation at S phase at 0.5 uM after 24 hrs using propidium iodide staining by flow cytometry; type: functional; summary of the method: as §4

COc1cc2c(cc1OCCCCC(=O)Nc1ccc(-c3nc4ccccc4s3)cc1)N=C[C@@H]1CCCN1C2=O
GI50 [1]: 2950 nM
GI50 [2]: 1910 nM
GI50 [3]: 550 nM
GI50 [4]: 1780 nM
GI50 [5]: 2690 nM
GI50 [6]: 1860 nM
GI50 [7]: 3240 nM
GI50 [8]: 1950 nM
GI50 [9]: 2040 nM
GI50 [10]: 1660 nM
GI50 [11]: 2240 nM
GI50 [12]: 724 nM
GI50 [13]: 2140 nM
GI50 [14]: 2880 nM
GI50 [15]: 1550 nM
GI50 [16]: 692 nM
ΔTm [17]: 0.5 °C
GI50 [18]: 1660 nM

COc1cc(-c2nc3ccccc3s2)ccc1OCCCCCOc1cc2c(cc1OC)C(=O)N1CCC[C@H]1C=N2
GI50 [1]: 166 nM
T/C [19]: 0.49%
T/C [20]: 0.85%
Activity [21]: 2.13%
Activity [22]: Dose-dependent effect
GI50 [2]: 33.9 nM
GI50 [3]: 67.6 nM
GI50 [4]: 85.1 nM
GI50 [5]: 219 nM
GI50 [6]: 174 nM
MTD [23]: < 50 mg/kg
GI50 [7]: 331 nM
Activity [24]: 64.95%
Activity [25]: Non-toxic
GI50 [8]: 178 nM
GI50 [26]: 61.7 nM
T/C [27]: 0.66%
GI50 [9]: 41.7 nM
GI50 [10]: 200 nM
T/C [28]: 0.58% and 0.3%
Activity [29]: Non-toxic
GI50 [30]: 33.9 nM
GI50 [11]: 331 nM
GI50 [12]: 19.1 nM
GI50 [13]: 40.7 nM
T/C [31]: 0.81%
Activity [32]: Non-toxic
GI50 [14]: 214 nM
T/C [33]: 0.58%
Activity [34]: 15.42%
GI50 [15]: 27.5 nM
Activity [35]: Non-toxic
GI50 [16]: 347 nM
ΔTm [17]: 6.3 °C
GI50 [18]: 39.8 nM
Activity [36]: 61.56%
Activity [37]: 64.95%

COc1cc(-c2nc3ccccc3s2)ccc1OCCCCOc1cc2c(cc1OC)C(=O)N1CCC[C@H]1C=N2
GI50 [1]: 1020 nM
Activity [22]: Dose-dependent effect
GI50 [2]: 417 nM
GI50 [3]: 1910 nM
GI50 [4]: 1350 nM
GI50 [5]: 1620 nM
GI50 [6]: 1620 nM
GI50 [7]: 1510 nM
GI50 [8]: 1230 nM
GI50 [26]: 1480 nM
GI50 [9]: 407 nM
GI50 [10]: 1230 nM
GI50 [30]: 302 nM
GI50 [11]: 2140 nM
GI50 [12]: 407 nM
GI50 [13]: 537 nM
GI50 [14]: 2400 nM
GI50 [15]: 891 nM
GI50 [16]: 3090 nM
ΔTm [17]: 0.5 °C
GI50 [18]: 646 nM
